Data on 3 compounds can be found in article PMC9979192 (Acta Pharmaceutica Sinica. B, 2022).

The test system of data set [1] is primary mouse hepatocytes. As to the kind of experiment: Glucose output. Type of data set: cell-based. Particulars: 6 h, pyruvate 2 mmol/L and lactate 20 mmol/L; compared to BA. In short, it runs like this:
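Primary hepatocytes from male C57BL/6J mice were treated with the test compound for 6 h in gluconeogenic medium with pyruvate (2 mmol/L) and lactate (20 mmol/L), with or without 4.0 mmol/L l-glutamine. Glucose output into the medium was measured and normalized to the DMSO group; n = 4.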

Data set [2] relates to mouse primary hepatocytes. Briefly: In vitro de novo lipogenesis in primary hepatocytes. Particulars: 24 h treatment; compared with BA. Type of data set: cell-based. In short, it runs like this:
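Hepatocytes came from 8–12-week male C57BL/6J mice by Percoll purification and were kept in Hepato ZYME-SFM with 2 mmol/L l-glutamine and antibiotics at 6 × 10^5 cells/well. Treated either 24 h with 0.1 μCi/well [1,2-14C]-acetate during the last 4 h, or 4 h with the label present. 14C in fatty acids and cholesterol was extracted and scintillation-counted, then normalized to DMSO; n = 3–4.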

The conditions of data set [3]: rat plasma; ref a previous study; cited from earlier work.
The conditions of data set [4]: monkey plasma; ref a previous study; cited from earlier work.
Data set [5] concerns hypercholesterolemia patients. Particulars: at 12 weeks, with maximally tolerated statin therapy; cited from earlier work.
The test system of a further data set is primary hepatocytes. Briefly: In vitro cholesterol efflux and Abcg5/8 expression. In kind it is cell-based, mouse. Particulars: 3H-cholesterol, 12 h; BA 50 μmol/L. A digest of the protocol: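 For Abcg5/Abcg8 mRNA, primary mouse hepatocytes were treated 24 h with 50 μmol/L test compound plus 15 μg/mL cholesterol in 420 μg/mL M-β-CD. For efflux, cells were loaded 12 h with 0.5 μCi/mL 3H-cholesterol plus cholesterol, washed, then given 12.5–50 μmol/L compound with 15 μg/mL cholesterol in serum-free medium for 12 h at 37 °C. 3H in medium and NaOH lysate was counted; T0901317 (1 μmol/L) served as positive control.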

For data set [6] the following is noted: mouse plasma; ref a previous study; cited from earlier work.
For another data set, the system named is golden hamsters. As to the kind of experiment: HFHC diet-induced hyperlipidemia in golden hamsters. In kind it is in vivo, golden hamster. Particulars: 2 weeks; 326E 15 and 30 mg/kg, BA 30 mg/kg; vs vehicle.
The conditions of data set [7]: human plasma; ref a previous study; cited from earlier work.
A further data set has as its system HCD mice. As to the kind of experiment: In vivo cholesterol efflux in HCD mice. Particulars: oral 30 mg/kg for 7 days. Set-up: species or system C57BL/6J mice.
In another data set the test system is ApoE-/- mice. Briefly: Western diet-induced atherosclerosis in ApoE-/- mice. The settings on record: 24 weeks once daily oral. Type of data set: in vivo, mouse. In short, it runs like this: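 Male ApoE−/− mice were started at 6–8 weeks on a high-fat, high-cholesterol diet for 23–24 weeks, with oral compound dosing. Whole aortas were stained with Sudan IV for plaque, and plasma hsCRP was measured. For hepatic cholesterol, liver lipid residue was resuspended in ethanol with 1% Triton X-100 and assayed with commercial kits.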

The next data set relates to rhesus monkeys. Briefly: Rhesus monkeys with spontaneous hyperlipidemia, efficacy and safety. Type of data set: in vivo, rhesus monkey. The settings on record: 2 weeks; 326E 20 mg/kg, atorvastatin 2.4 mg/kg.

Read-outs that look alike come from different tables or passages of the source.

Take `CC(C)(CCCCC=CCCCCCC(C)(C)C(=O)O)C(=O)O` [326F]: the cumulative glucose production entry in data set [1] was “reduced with a greater tendency”. Moreover, the “incorporation of [1,2-14C]-acetate into fatty acids and cholesterol” value in data set [2] is “dose-dependent lipogenesis inhibition”.

For `CC(C)(CCCCCC(O)CCCCCC(C)(C)C(=O)O)C(=O)O` [BA, Bempedoic acid], the “in vitro plasma protein-binding rate” value in data set [3], in [4], in data set [6] and in data set [7] was 95%–98 in each case. Further, the “placebo-adjusted decrease from baseline in LDL-C” value in data set [5] is 16.5%. Further, the “cholesterol efflux into the cell culture medium” value in the data set on primary hepatocytes was “markedly promoted cholesterol efflux”. The body weight result in the data set on golden hamsters is recorded as “significantly decreased”. Also, the hepatic cholesterol content result in the data set with HCD mice is given as “significantly reduced hepatic cholesterol content”. Besides, the “hepatic cholesterol content reduced compared to vehicle” value with ApoE-/- mice is given as 37%. The compound also had an aortic plaques reduced in the data set with ApoE-/- mice (326E 15, 30, 60 mg/kg, BA 30 mg/kg) of 33.4%.

As for `CC(C)c1c(C(=O)Nc2ccccc2)c(-c2ccccc2)c(-c2ccc(F)cc2)n1CC[C@@H](O)C[C@@H](O)CC(=O)O` [atorvastatin, Atorvastatin], the “body weight during treatment” value in the data set on rhesus monkeys is given as “unchanged”.
